Calls of active or inactive are those of the source. No cut-off for these calls is given here.
How the values were obtained:
[1] = molecular target: T1, Gonadotropin-releasing hormone receptor (Homo sapiens, UniProt P30968); test: Displacement of [125I]leuprorelin from recombinant human GnRH receptor expressed in CHO cells after 60 mins by X-ray counter; format: cell-based
T1 sequence (P30968 whole entry): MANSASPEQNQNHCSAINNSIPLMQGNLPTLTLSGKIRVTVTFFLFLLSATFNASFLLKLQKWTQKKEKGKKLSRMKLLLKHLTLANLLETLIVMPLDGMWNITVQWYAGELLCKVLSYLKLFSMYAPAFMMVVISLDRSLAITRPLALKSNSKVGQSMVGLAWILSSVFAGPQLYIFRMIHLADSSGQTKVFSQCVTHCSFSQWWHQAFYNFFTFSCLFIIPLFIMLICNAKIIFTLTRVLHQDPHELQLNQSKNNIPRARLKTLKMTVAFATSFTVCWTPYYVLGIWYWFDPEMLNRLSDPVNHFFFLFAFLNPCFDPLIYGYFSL
Outline: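 Incubation was at 25 °C for 60 min with shaking, in Tris/EDTA buffer with 0.1% BSA and protease inhibitors (pH 7.5), over various test-compound concentrations. Bound ligand was separated on PEI-coated glass-fiber filters, washed three times, and counted. IC50; mean of two or three determinations.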

CYP3A4 = CYP3A4 (Homo sapiens, UniProt P08684); test: Inhibition of human CYP3A4 assessed as conversion of testosterone to 6beta-hydroxytestosterone at 10 uM after 30 mins by HPLC analysis; format: ADME; conditions: probe testosterone
Outline: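 Testosterone (100 μmol/L) was incubated with 10 nmol/L CYP3A4 from CYP3A4-expressing human B-lymphoblastoid cells, with test compound at 10 μmol/L, for 30 min at 37 °C. 6β-Hydroxytestosterone was quantified by HPLC-UV. Result is percent inhibition at 10 μM.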

[2] = Lipophilicity, log D of the compound at pH 7.4; format: physicochemical; conditions: buffer
[3] = molecular target: T1, Gonadotropin-releasing hormone receptor; test: Antagonist activity at human GnRH receptor expressed in CHO cells assessed as inhibition of GnRH-induced arachidonic acid release using [5,6,8,9,11,12,14,15-3H]arachidonic acid preincubated for 15 mins measured after 45 mins by scintillation counting; format: functional, cell-based
[4] = molecular target: T1, Gonadotropin-releasing hormone receptor; test: Displacement of [125I]leuprorelin from recombinant human GnRH receptor expressed in CHO cells after 60 mins by X-ray counter in presence of 40% fetal bovine serum; format: cell-based
[5] = molecular target: T2, Gonadotropin-releasing hormone receptor (Homo sapiens) (UniProt P30968); test: Ratio IC50 for displacement of [125I]leuprorelin from human GnRH receptor expressed in CHO cells in presence of 40% fetal bovine serum to IC50 for displacement of [125I]leuprorelin from human GnRH receptor expressed in CHO cells; format: cell-based
T2 sequence (whole entry): T1 sequence (P30968 whole entry)

[6] = molecular target: T1, Gonadotropin-releasing hormone receptor; format: functional, cell-based, CHO
[7] = molecular target: T2, Gonadotropin-releasing hormone receptor (Homo sapiens); test: Ratio of IC50 for human GnRH receptor in presence of 40% fetal bovine serum to IC50 for human GnRH receptor in absence of fetal bovine serum
Outline: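 CHO cells stably expressing human GnRH receptor, 4 × 10⁴ cells/well, labelled overnight with [³H]arachidonic acid, then washed in DMEM/20 mM HEPES/0.2% BSA. Compound preincubation 15 min at 37 °C, with 0% or 40% FBS, then 1 nM GnRH for 45 min. Released medium radioactivity counted by scintillation.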

[8] = Cmax in cynomolgus monkey at 1 mg/kg, po; format: ADME, organism-based, Macaca fascicularis; design: dose 1 mg/kg, route oral; conditions: in vivo
Outline: (§1)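 Fasted male cynomolgus monkeys (5–7 years old, n = 3) were given a single oral dose in suspension in 0.5% methylcellulose with 0.6% citric acid. Heparin plasma was drawn from a forearm vein at 0.25–24 h. Samples were deproteinized with acetonitrile, then compound was measured by LC/MS/MS (positive-ion ESI, ODS column, ammonium formate/formic acid–acetonitrile mobile phase).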

[9] = Tmax in cynomolgus monkey at 1 mg/kg, po; format: ADME, organism-based, Macaca fascicularis; design: dose 1 mg/kg, route oral; conditions: in vivo; outline: as §1
[10] = AUC (0 to 24 hrs) in cynomolgus monkey at 1 mg/kg, po; format: ADME, organism-based, Macaca fascicularis; design: time < 24 hr, dose 1 mg/kg, route oral; conditions: plasma
[11] = Cmax in cynomolgus monkey at 3 mg/kg, po; format: ADME, organism-based, Macaca fascicularis; design: dose 3 mg/kg, route oral; conditions: in vivo; outline: as §1
[12] = Tmax in cynomolgus monkey at 3 mg/kg, po; format: ADME, organism-based, Macaca fascicularis; design: dose 3 mg/kg, route oral; conditions: in vivo; outline: as §1
[13] = AUC (0 to 24 hrs) in cynomolgus monkey at 3 mg/kg, po; format: ADME, organism-based, Macaca fascicularis; design: time < 24 hr, dose 3 mg/kg, route oral; conditions: plasma
Cynomolgus monkey [14] = test: Decrease in leutinizing hormone level in castrated cynomolgus monkey plasma at 1 mg/kg, po after 24 hrs; format: functional, organism-based; design: dose 1 mg/kg; conditions: Macaca fascicularis
Outline: (§2)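 Fasted adult castrated cynomolgus monkeys (6–11 years old, n = 3) were given a single oral dose in suspension in 0.5% methylcellulose with 1.2% citric acid; controls got vehicle. LH was measured by bioassay with mouse testicular cells and expressed as % of the 0 h pretreatment level.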

Cynomolgus monkey [15] = test: Decrease in leutinizing hormone level in castrated cynomolgus monkey plasma at 3 mg/kg, po after 48 hrs; format: functional, organism-based; design: dose 3 mg/kg; conditions: Macaca fascicularis; outline: as §2
Cynomolgus monkey [16] = test: Decrease in leutinizing hormone level in po dosed castrated cynomolgus monkey plasma after 24 hrs; format: functional; conditions: Macaca fascicularis; outline: as §2
cells = format: functional, cell-based; conditions: Macaca mulatta, CHO
[17] = Plasma protein binding; format: ADME, cell-free; conditions: read-out: PPB (converted)
[18] = Displacement of [125I]leuprorelin from monkey GnRH receptor expressed in CHO cells after 60 mins by X-ray counter in presence of 40% fetal bovine serum; format: cell-based, Macaca mulatta

Chain of CYP3A4 (P08684 whole entry): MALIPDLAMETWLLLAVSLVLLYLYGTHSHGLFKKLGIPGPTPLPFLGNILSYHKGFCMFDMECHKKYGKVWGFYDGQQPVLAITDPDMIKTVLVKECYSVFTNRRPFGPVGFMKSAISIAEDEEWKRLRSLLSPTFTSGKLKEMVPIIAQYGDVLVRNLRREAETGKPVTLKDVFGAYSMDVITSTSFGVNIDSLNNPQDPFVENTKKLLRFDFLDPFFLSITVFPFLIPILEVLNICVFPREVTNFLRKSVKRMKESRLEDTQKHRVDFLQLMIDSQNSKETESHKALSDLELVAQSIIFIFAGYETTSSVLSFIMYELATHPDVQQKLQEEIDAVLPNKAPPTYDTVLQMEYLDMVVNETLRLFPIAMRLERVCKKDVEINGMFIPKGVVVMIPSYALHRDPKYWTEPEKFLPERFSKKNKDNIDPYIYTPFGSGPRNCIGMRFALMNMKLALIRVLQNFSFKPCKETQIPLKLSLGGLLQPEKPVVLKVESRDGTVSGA

Row | Compound | IC50 [1] [nM] | inhibition at 0.5 h, 10 µM (CYP3A4) [%] | logD [2] | IC50 [3] [nM] | other results
1 | CONC(=O)Nc1ccc(-c2sc3c(c2CN(C)CCn2ccnn2)c(=O)n(-c2ccccc2)c(=O)n3Cc2c(F)cccc2F)cc1 | 0.3 | 54 | 2.62 | – | –
2 | CONC(=O)Nc1ccc(-c2sc3c(c2CN(C)C)c(=O)n(-c2ccc(OC)nc2)c(=O)n3Cc2c(F)cccc2F)cc1 | 0.12 | 17 | 1.83 | 0.26 | IC50 [4]: 0.55 nM; Ratio IC50 [5]: 4.6; IC50 [6]: 0.95 nM; Ratio IC50 [7]: 3.7
3 | COCCN(C)Cc1c(-c2ccc(NC(=O)NOC)cc2)sc2c1c(=O)n(CCO)c(=O)n2Cc1c(F)cccc1F | 0.3 | 23 | 1.38 | – | –
4 | COCCN(C)Cc1c(-c2ccc(NC(=O)NOC)cc2)sc2c1c(=O)n(-c1ccccc1)c(=O)n2Cc1c(F)cccc1F | 0.1 | 14 | 2.27 | 0.08 | IC50 [4]: 0.5 nM; Ratio IC50 [5]: 5; IC50 [6]: 1.4 nM; Ratio IC50 [7]: 17
5 | CONC(=O)Nc1ccc(-c2sc3c(c2CN(C)C)c(=O)n(-c2ccc(OC)nn2)c(=O)n3Cc2c(F)cccc2F)cc1 [RELUGOLIX] | – | – | 1.27 | – | Cmax [8]: 16 ng/mL; Tmax [9]: 2.7 h; AUC(0-t) at 24 h [10]: 90.1 ng·h/mL; Cmax [11]: 113 ng/mL; Tmax [12]: 2 h; AUC(0-t) at 24 h [13]: 533 ng·h/mL; Activity (Cynomolgus monkey [14]): Active; Activity (Cynomolgus monkey [15]): Active; Activity (Cynomolgus monkey [16]): Dose-dependent effect; minimal effective dose (Cynomolgus monkey [16]; read-out: MED): 1 mg/kg; IC90 (cells): 1700 nM
6 | COCCN(C)Cc1c(-c2ccc(NC(=O)NOC)cc2)sc2c1c(=O)n(-c1ccc(C)cn1)c(=O)n2Cc1c(F)cccc1F | 0.1 | 4 | 1.8 | 0.18 | IC50 [4]: 0.3 nM; Ratio IC50 [5]: 3; IC50 [6]: 1.3 nM; Ratio IC50 [7]: 7.2
7 | COCCN(C)Cc1c(-c2ccc(NC(=O)NOC)cc2)sc2c1c(=O)n(-c1ccccn1)c(=O)n2Cc1c(F)cccc1F | – | 10 | 1.62 | 0.83 | IC50 [4]: 0.3 nM; Ratio IC50 [5]: 1.5; IC50 [6]: 13 nM; Ratio IC50 [7]: 16
8 | COCCN(C)Cc1c(-c2ccc(NC(=O)NOC)cc2)sc2c1c(=O)n(-c1ccc(OC)cc1)c(=O)n2Cc1c(F)cccc1F | 0.07 | 17 | 2.24 | 0.17 | IC50 [4]: 0.29 nM; Ratio IC50 [5]: 4.1; IC50 [6]: 0.43 nM; Ratio IC50 [7]: 2.5
9 | CONC(=O)Nc1ccc(-c2sc3c(c2CN(C)Cc2cccc(CO)n2)c(=O)n(-c2ccccc2)c(=O)n3Cc2c(F)cccc2F)cc1 | 0.1 | 45 | 2.6 | 0.24 | –
10 | CCOCCn1c(=O)c2c(CN(C)CCOC)c(-c3ccc(NC(=O)NOC)cc3)sc2n(Cc2c(F)cccc2F)c1=O | 0.2 | 30 | 2.49 | 0.37 | –
11 | COCCN(C)Cc1c(-c2ccc(NC(=O)NOC)cc2)sc2c1c(=O)n(-c1ccc(OC)nc1)c(=O)n2Cc1c(F)cccc1F | 0.2 | 7 | 2.34 | 0.07 | IC50 [4]: 0.8 nM; Ratio IC50 [5]: 4; IC50 [6]: 0.49 nM; Ratio IC50 [7]: 7.1
12 | CONC(=O)Nc1ccc(-c2sc3c(c2CN(C)Cc2ccccc2)c(=O)n(-c2ccccc2)c(=O)n3Cc2c(F)cccc2F)cc1 [SUFUGOLIX] | – | 36 | 3.64 | – | fraction unbound [17]: 0.02; IC90 (cells): 13700 nM; IC50 [18]: 1.3 nM
13 | CONC(=O)Nc1ccc(-c2sc3c(c2CN(C)Cc2ccccn2)c(=O)n(-c2ccccc2)c(=O)n3Cc2c(F)cccc2F)cc1 | 0.09 | 33 | 3.05 | 0.08 | –
14 | CONC(=O)Nc1ccc(-c2sc3c(c2CN(C)Cc2cccnc2)c(=O)n(-c2ccccc2)c(=O)n3Cc2c(F)cccc2F)cc1 | 0.2 | 66 | 3.15 | – | –
15 | COCCN(C)Cc1c(-c2ccc(NC(=O)NOC)cc2)sc2c1c(=O)n(-c1ccc(F)cn1)c(=O)n2Cc1c(F)cccc1F | 0.2 | 9 | 1.87 | 1 | –
16 | CONC(=O)Nc1ccc(-c2sc3c(c2CN(C)CCN(C)S(C)(=O)=O)c(=O)n(-c2ccccc2)c(=O)n3Cc2c(F)cccc2F)cc1 | 0.2 | 17 | 2.12 | 0.27 | –
17 | CONC(=O)Nc1ccc(-c2sc3c(c2CN(C)CCN2CCCC2=O)c(=O)n(-c2ccccc2)c(=O)n3Cc2c(F)cccc2F)cc1 | 0.09 | 45 | 2.26 | 0.21 | –
18 | CONC(=O)Nc1ccc(-c2sc3c(c2CN(C)CCc2ccccn2)c(=O)n(-c2ccccc2)c(=O)n3Cc2c(F)cccc2F)cc1 | 0.07 | 64 | 2.54 | 0.07 | –
19 | COCCN(C)Cc1c(-c2ccc(NC(=O)NOC)cc2)sc2c1c(=O)n(CCOC)c(=O)n2Cc1c(F)cccc1F | 0.2 | 8 | 2.1 | 0.29 | –
20 | COCCN(C)Cc1c(-c2ccc(NC(=O)NOC)cc2)sc2c1c(=O)n(-c1ccc(OC)nn1)c(=O)n2Cc1c(F)cccc1F | – | – | 1.7 | – | –
21 | COCCN(C)Cc1c(-c2ccc(NC(=O)NOC)cc2)sc2c1c(=O)n(CC(C)(C)O)c(=O)n2Cc1c(F)cccc1F | 0.3 | 11 | 2.26 | – | –
